Data on two compounds can be found in article PMC8052299 (Biochemical pharmacology, 2021).

One data set deals with OM-10.1 cells. Kind of data set: TNFα-induced provirus expression. The format is cell-based. The following applies: 24 h, read-out: TNFα EC50, inhibition of provirus expression. The method in brief: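 OM-10.1 cells seeded at 200,000 cells/well and co-treated with 1 ng/mL TNFα plus test compound or 0.1% DMSO for 24 h. Cells were fixed, permeabilized, stained for intracellular p24Gag (KC57-RD1) and scored on live-gated cells by flow cytometry. EC50s were derived after normalizing to TNFα-only controls.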

Another data set has as its system primary CD4+ T cells. The experiment in a line: Live cell counting of primary CD4+ T cell cultures. The format is cell-based, human. To be noted: 30 nM. The method in brief: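 CD4+ T cells came from five HIV-infected donors on suppressive ART (<50 copies/mL for ≥3 years), isolated from PBMCs by negative selection. 10⁶ cells per 1 mL R20+ (20% FBS) received 0.1% DMSO or 30 nM test compound for 24 h. Alternatively: 72 h treatment, wash, re-treatment in R20+ plus IL-2 for 72–96 h, wash, then 24 h compound-free. Cells were counted visually by trypan blue.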

Data set [1] deals with J-Lat 10.6 cells. Kind of data set: LRA-induced provirus expression. The class given is cell-based.
Data set [2] deals with J-Lat 10.6 cells. The format is cell-based.
The test system of the next data set is J-Lat 9.2 cells. The experiment in a line: LRA-induced provirus expression. The format is cell-based.
The subject of data set [3] is HIV RNA in CD4+ T cell culture supernatants. Kind of data set: Spontaneous viral RNA production in primary CD4+ T cells from donors with HIV. The format is cell-based, human.
For a further data set, the system named is class I and II HDAC. Kind of data set: Cellular HDAC activity assay. The class given is cell-based. The following applies: for IC50: read-out: HDAC Inhibition IC50, Jurkat cells, 90 min, HDAC-Glo I/II.
For another data set, the system named is Jurkat cells. Kind of data set: Jurkat cell viability, 24 h. The class given is cell-based. To be noted: 0.3 μM.
A short description of data set [4]: Viability of uninfected PBMCs. The format is cell-based, human. To be noted: human, CC50, uninfected PBMCs, Viacount dye.
For another data set, the system named is PBMCs. The experiment in a line: Viability of uninfected PBMCs. To be noted: 6 days, Viacount dye. The class given is cell-based, human.
Data set [5] relates to Tat-dependent transactivation. The experiment in a line: Tat-transactivated mCherry expression in JurTat cells. The format is cell-based. The following applies: up to 30 μM, JurTat. The method in brief: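 JurTat cells (Tat-Dendra plus HIV LTR-mCherry) were induced with 500 ng/mL doxycycline and seeded at 200,000 cells/well with test compound or 0.1% DMSO. After 24 h, Tat-Dendra and mCherry were measured by flow cytometry. Values are percent positive cells and mCherry:Dendra fluorescence ratio, expressed relative to 0.1% DMSO-treated cells.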

In a further data set the test system is HIV-1NL4.3. The experiment in a line: HIV replication assay in PBMCs. The format is cell-based. The following applies: day 6.
Another data set addresses CDK9/cyclin T1 (Homo sapiens, UniProt P50750). The experiment in a line: CDK9 kinase activity assay. The format is biochemical.
The subject of data set [6] is Tat-dependent transactivation. The experiment in a line: HIV Tat-induced GFP expression in CEM-GXR cells. The format is cell-based, HIV-1.
Setting [7] is: 30 nM for 6 – 7 days, washed, 24 hours without compound.

Read-outs that look alike come from different tables or passages of the source.

CDK9/cyclin T1, sequence (P50750 whole entry): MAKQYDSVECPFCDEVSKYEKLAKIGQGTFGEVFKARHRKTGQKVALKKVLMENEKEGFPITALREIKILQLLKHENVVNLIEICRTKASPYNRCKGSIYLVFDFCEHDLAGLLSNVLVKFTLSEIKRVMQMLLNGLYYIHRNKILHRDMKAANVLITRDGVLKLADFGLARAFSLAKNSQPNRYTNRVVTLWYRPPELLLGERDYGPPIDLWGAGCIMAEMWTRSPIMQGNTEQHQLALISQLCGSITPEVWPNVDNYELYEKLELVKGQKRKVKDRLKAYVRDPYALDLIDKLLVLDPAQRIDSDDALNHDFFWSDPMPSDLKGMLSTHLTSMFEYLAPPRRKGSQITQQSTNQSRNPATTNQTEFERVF
CDK9/cyclin T1, sequence (O60563 whole entry partner): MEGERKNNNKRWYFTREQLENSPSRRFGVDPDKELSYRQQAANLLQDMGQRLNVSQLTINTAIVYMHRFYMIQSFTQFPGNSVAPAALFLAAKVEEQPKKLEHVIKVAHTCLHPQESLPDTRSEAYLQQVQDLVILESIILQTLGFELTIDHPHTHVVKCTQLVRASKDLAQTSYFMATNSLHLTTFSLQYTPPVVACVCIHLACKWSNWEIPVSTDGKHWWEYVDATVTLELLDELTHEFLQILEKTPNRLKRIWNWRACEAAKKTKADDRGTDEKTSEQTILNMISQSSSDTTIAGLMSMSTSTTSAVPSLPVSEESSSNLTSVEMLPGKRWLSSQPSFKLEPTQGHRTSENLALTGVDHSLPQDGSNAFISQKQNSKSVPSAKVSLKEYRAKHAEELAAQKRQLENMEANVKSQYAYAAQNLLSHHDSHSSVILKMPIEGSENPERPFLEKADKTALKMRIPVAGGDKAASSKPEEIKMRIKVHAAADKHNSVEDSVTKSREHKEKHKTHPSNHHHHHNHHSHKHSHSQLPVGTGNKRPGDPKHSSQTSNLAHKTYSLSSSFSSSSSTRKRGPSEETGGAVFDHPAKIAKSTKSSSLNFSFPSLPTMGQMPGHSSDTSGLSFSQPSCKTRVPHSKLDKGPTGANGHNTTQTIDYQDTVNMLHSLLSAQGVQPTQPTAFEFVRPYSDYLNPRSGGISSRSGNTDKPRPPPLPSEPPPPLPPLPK

In the case of `CN1CC[C@H](c2c(O)cc(O)c3c(=O)cc(-c4ccccc4Cl)oc23)[C@H](O)C1` [Flavopiridol, flavopiridol], the EC50 in the data set on OM-10.1 cells stood at 0.013 ± 0.0008 µM; in the data set with J-Lat 10.6 cells [1] (J-Lat 10.6, 24 h, read-out: HMBA EC50, inhibition of provirus expression) it was 0.099 ± 0.002 µM; in the data set on J-Lat 10.6 cells [1] (J-Lat 10.6, 24 h, read-out: JQ1 EC50, inhibition of provirus expression), 0.014 ± 0.002 µM; in the data set on J-Lat 10.6 cells [1] (J-Lat 10.6, 24 h, read-out: TNFα EC50, inhibition of provirus expression), 0.019 ± 0.001 µM; in the data set with J-Lat 9.2 cells (J-Lat 9.2, 24 h, read-out: Panobinostat EC50, inhibition of provirus expression), 0.028 ± 0.003 µM; in the data set on J-Lat 9.2 cells (J-Lat 9.2, 24 h, read-out: Prostratin EC50, inhibition of provirus expression), 0.009 ± 0.001 µM. The EC50 in the data set with J-Lat 9.2 cells (J-Lat 9.2, 24 h, read-out: TNFα EC50, inhibition of provirus expression) came out at 0.008 ± 0.0004 µM. The live cell count is reported as 1.2*10^6 ± 5.6*10^5 cells/mL in the data set on primary CD4+ T cells (24 hours) and 1.3*10^6 ± 3.9*10^5 cells/mL in the data set on primary CD4+ T cells (after 6 – 7 days). Besides, in the data set on J-Lat 10.6 cells [2] (10 nM for 21 days, J-Lat 10.6), the “GFP expression 14 days following washout, % of control levels” value amounted to 59.7 ± 15.2%. In the data set on J-Lat 10.6 cells [2] (10 nM for 21 days, washed, 24 h drug-free, J-Lat 10.6), the “GFP expression 24 hours after washing, % of control GFP levels” value is reported as 32.4 ± 3.6%. In the data set with J-Lat 10.6 cells [2] (10 nM, 21 days, J-Lat 10.6), the “GFP expression before wash-out, % of untreated cells” value is on record as 26.2 ± 9.6%. For the same compound, in the data set on J-Lat 10.6 cells [2] (10 nM, 21 days, J-Lat 10.6), the “reduction of spontaneous GFP expression vs 0.1% DMSO” value worked out at 73.8 ± 9.6%. Also, the “duration of reinforced latency following withdrawal in vitro” value in the data set with J-Lat 10.6 cells [2] (J-Lat 10.6, after 21 days' treatment) was not below 14 days. Also, the “average reduction in total viral RNA across all cultures” value in data set [3] (setting [7]) came out at 96.8%. Besides, the “cultures with reduced viral RNA production” value in data set [3] (setting [7]) was 4 of 5. Also, the “cultures with no viral RNA detected” value in data set [3] (30 nM for 6 – 7 days, washed, 24 hours, limit of detection 200 copies/mL) is recorded as “two”. Further, the “average increase in viral RNA vs 0.1% DMSO” value in data set [3] (30 nM, 24 hours) turned out to be 7.1 fold. For the same compound, the “HIV RNA in culture supernatant” value in [3] (30 nM, 24 hours, CD4+ T cells from five donors with HIV) is given as 1.7*10^9 ± 3.1*10^9 viral copies/mL. Further, the IC50 in the data set on class I and II HDAC is more than 1 µM. Moreover, the “HDAC inhibition” value in the data set on class I and II HDAC (up to 1 μM, Jurkat) is “no HDAC inhibition was observed”. In addition, the “viability reduced vs 0.1% DMSO” value in the data set on Jurkat cells stood at 38.8 ± 25%. The compound also came in with a CC50 at 6 days in [4] of 0.25 ± 0.06 µM. The same compound registered a CC50 with PBMCs of 0.22 ± 0.04 µM.

Regarding `O=c1cc(-c2ccc(O)c(O)c2)oc2cc(O[C@@H]3O[C@H](CO)[C@@H](O)[C@H](O)[C@H]3O)cc(O)c12` [L7G, luteolin-7-glucoside], the EC50 in the data set on OM-10.1 cells (OM-10.1, 1 ng/mL TNFα, p24Gag) amounted to 10.3 ± 1.2 µM; with J-Lat 10.6 cells [1] (read-out: HMBA EC50, inhibition of provirus expression, J-Lat 10.6, 10 mM HMBA, 24 h, GFP) it was 10.1 ± 3.5 µM; in the data set with J-Lat 10.6 cells [1] (read-out: JQ1 EC50, inhibition of provirus expression, J-Lat 10.6, 10 μM JQ1, 24 h, GFP), 16.4 ± 3.3 µM; in the data set with J-Lat 10.6 cells [1] (read-out: TNFα EC50, inhibition of provirus expression, J-Lat 10.6, 10 ng/mL TNFα, 24 h, GFP), 11.9 ± 0.5 µM; in the data set with J-Lat 9.2 cells (read-out: Panobinostat EC50, inhibition of provirus expression, J-Lat 9.2, 0.1 μM panobinostat, 24 h, GFP) it was 4.3 ± 0.4 µM; with J-Lat 9.2 cells (read-out: Prostratin EC50, inhibition of provirus expression, J-Lat 9.2, 10 μM prostratin, 24 h, GFP) it was 17.3 ± 2.2 µM. The EC50 in the data set with J-Lat 9.2 cells (read-out: TNFα EC50, inhibition of provirus expression, J-Lat 9.2, 10 ng/mL TNFα, 24 h, GFP) was 4.5 ± 0.6 µM; in data set [6] (read-out: Tat-dependent transactivation EC50, pCMV-Tat-transfected CEM-GXR cells, GFP, 24 h), more than 30 µM. The “effect on ratio of mCherry:Dendra fluorescence” value in data set [5] is given as “neither naringenin nor L7G substantially affected the ratio”. The HIV replication suppressed in the data set with HIV-1NL4.3 (1 μM) was 26.3 ± 24.8%; in the data set with HIV-1NL4.3 (10 μM), 77.3 ± 32.7%. In addition, the “spontaneous latency reversal” value in the data set with J-Lat 10.6 cells [2] (10 μM, 21 days, J-Lat 10.6) is reported as “highly variable, but not inhibited”. Further, the IC50 in the data set on class I and II HDAC was more than 90 µM; at CDK9/cyclin T1 (read-out: CDK9 inhibition IC50, purified CDK9/cyclin T1, 10 μM ATP, ADP-Glo), 6.9 ± 3.9 µM. Besides, the “CDK9 IC50 fold higher than aglycone analogue luteolin” value on CDK9/cyclin T1 was determined as 96 fold. The same compound displayed a cytotoxic concentration (CC50) with PBMCs of 18.3 ± 2.5 µM. In [6] (up to 30 μM, CEM-GXR), the “inhibition of Tat-induced GFP expression” value is reported as “unable to inhibit GFP expression”.

For orientation: EC50 means the concentration at which the effect is half-maximal. Usually IC50 stands for the point on the concentration scale where inhibition reaches its midpoint. Usually CC50 stands for the concentration giving 50% cytotoxicity.
